Laboratory results as given in ChEMBL document CHEMBL1129311, “Antitumor agents. 166. Synthesis and biological evaluation of 5,6,7,8-substituted-2-phenylthiochromen-4-ones” (J Med Chem, 1996).
≈ marks a conversion by molar mass, not a printed value. Calls of active or inactive are those of the source. The rule behind the calls is not given here.

Legend:
Tubulin alpha chain = Tubulin alpha chain (Sus scrofa, UniProt P02550); assay: Inhibitory activity of the compound against tubulin polymerization; assay type: functional
[1] = Therapeutic index valued has been determined in H9 cells; assay type: cell-based; conditions: human, read-out: Therapeutic index
H9 [2] = assay: Effective dose against H9 cell lines; assay type: functional, cell-based; conditions: Homo sapiens
A549 = assay: Effective dose against 50% reduction in Human lung carcinoma (A-549) cell number after 3-day incubation.; assay type: functional, cell-based
P388 [3] = assay: Effective dose against 50% reduction in Murine leukemia (P-388) cell number after 3-day incubation; - indicates inactive; assay type: functional, cell-based; conditions: Mus musculus
KB [4] = assay: Effective dose against 50% reduction in Human epidermoid carcinoma of the nasopharynx (KB) cell number after 3-day incubation; - indicates inactive; assay type: functional, cell-based
RPMI [5] = assay: Effective dose against 50% reduction in Human melanoma (RPMI)cell number after 3-day incubation; - indicates inactive; assay type: functional, cell-based
HCT-8 [6] = assay: Effective dose against 50% reduction in Human ileocecal carcinoma (HCT-8) cell number after 3-day incubation.; assay type: functional, cell-based
H9 [7] = assay: Effective dose against growth of HIV infected H9 lymphocytes; assay type: functional; conditions: Homo sapiens, read-out: ED50 (the source's name)
TE-671 [8] = assay: Effective dose against 50% reduction in Human CNS tumor (TE671) cell number after 3-day incubation; - indicates inactive; assay type: functional, cell-based
H9 [9] = assay: Inhibitory activity against growth of uninfected H9 lymphocytes; assay type: functional, cell-based; conditions: Homo sapiens
Procedure, shortened: (§1)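 Uninfected H9 cultures exposed to compound diluted in medium for 4 days at 37 °C. Cell density counted in a Coulter counter; IC₅₀ determined.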

H9 [10] = assay: Effective dose against growth of HIV infected H9 lymphocytes by 50%; assay type: functional; conditions: Homo sapiens, read-out: ED50 (the source's name)
RPMI [11] = assay: Effective dose against 50% reduction in Human melanoma (RPMI)cell number after 3-day incubation; assay type: functional; conditions: 72 h, read-out: ED50 (the source's name)
H9 [12] = assay: Inhibitory activity against growth of uninfected H9 lymphocytes by 50%; assay type: functional, cell-based; conditions: Homo sapiens; procedure, shortened: as §1
TE-671 [13] = assay: Effective dose against 50% reduction in Human CNS tumor (TE671) cell number after 3-day incubation; assay type: functional; conditions: TE-671, 72 h, read-out: ED50 (the source's name)
HCT-8 [14] = assay: Effective dose against 50% reduction in Human ileocecal carcinoma (HCT-8) cell number after 3-day incubation; assay type: functional; conditions: HCT-8, 72 h, read-out: ED50 (the source's name)
KB [15] = assay: Effective dose against 50% reduction in Human epidermoid carcinoma of the nasopharynx (KB) cell number after 3-day incubation; assay type: functional; conditions: 72 h, read-out: ED50 (the source's name)
RPMI [16] = assay: Effective dose against 50% reduction in Human melanoma(RPMI) cell number after 3-day incubation; assay type: functional; conditions: 72 h, read-out: ED50 (the source's name)
KB [17] = assay: Effective dose against Human epidermoid carcinoma of the nasopharynx; - indicates inactive; assay type: functional, cell-based
[18] = target: T1, DNA topoisomerase 1 (Homo sapiens) (UniProt P11387); assay: Inhibitory activity against human DNA topoisomerase I at dose 100 uM
T1 sequence (whole entry): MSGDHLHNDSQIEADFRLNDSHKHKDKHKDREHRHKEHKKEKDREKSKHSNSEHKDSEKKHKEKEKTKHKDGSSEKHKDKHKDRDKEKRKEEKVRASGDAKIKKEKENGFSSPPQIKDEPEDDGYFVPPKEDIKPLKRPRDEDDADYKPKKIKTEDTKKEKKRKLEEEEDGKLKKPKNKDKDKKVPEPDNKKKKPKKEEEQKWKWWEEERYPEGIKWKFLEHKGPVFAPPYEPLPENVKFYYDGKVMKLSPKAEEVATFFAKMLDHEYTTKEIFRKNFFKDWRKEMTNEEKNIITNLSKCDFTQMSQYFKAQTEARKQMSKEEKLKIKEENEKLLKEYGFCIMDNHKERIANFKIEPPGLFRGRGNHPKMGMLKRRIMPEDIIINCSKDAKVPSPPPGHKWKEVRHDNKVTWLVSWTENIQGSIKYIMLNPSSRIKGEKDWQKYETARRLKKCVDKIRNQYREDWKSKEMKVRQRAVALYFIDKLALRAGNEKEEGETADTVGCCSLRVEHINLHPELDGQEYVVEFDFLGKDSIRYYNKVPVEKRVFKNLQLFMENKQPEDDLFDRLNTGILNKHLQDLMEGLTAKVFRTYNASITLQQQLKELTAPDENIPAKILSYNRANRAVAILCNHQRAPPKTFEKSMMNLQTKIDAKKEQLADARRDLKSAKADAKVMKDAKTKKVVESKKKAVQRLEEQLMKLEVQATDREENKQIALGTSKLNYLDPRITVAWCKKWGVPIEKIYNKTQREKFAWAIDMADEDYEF
Procedure, shortened: (§2)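 Topo I activity read as ATP-independent relaxation of supercoiled plasmid DNA. Test compound at 100 µM; % inhibition is relative to enzyme and DNA control reactions. Camptothecin served as the positive inhibitor control.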

KB [19] = assay: Cellular protein-linked DNA breaks in KB oral carcinoma cell culture treated in triplicate at 50 uM for 1 hr; assay type: functional, Homo sapiens
Procedure, shortened: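 Read-out is potassium-SDS precipitable cpm in treated KB cultures, expressed as fold.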

P388 [20] = assay: Effective dose against 50% reduction in Murine leukemia (P-388) cell number after 3-day incubation; assay type: functional; conditions: Mus musculus, P388, 72 h; read-out: ED50 (the source's name)
[21] = target: T2, DNA topoisomerase II (Homo sapiens) (UniProt P11388+Q02880); assay: Inhibitory activity against human DNA topoisomerase II at dose 100 uM; assay type: protein assay
Procedure, shortened: (§3)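 Topo II activity read as ATP-dependent unknotting of P4 DNA. Test compound at 100 µM; % inhibition is relative to enzyme and DNA control reactions. VP-16 served as the reference inhibitor.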

[22] = target: T2, DNA topoisomerase II (Homo sapiens); assay: Inhibitory activity against DNA topoisomerase II at dose 100 uM; assay type: protein assay; procedure, shortened: as §3
[23] = target: T1, DNA topoisomerase 1 (Homo sapiens); assay: Inhibitory activity against DNA topoisomerase I at dose 100 uM; procedure, shortened: as §2

Tubulin alpha chain, sequence (P02550 whole entry, looked up): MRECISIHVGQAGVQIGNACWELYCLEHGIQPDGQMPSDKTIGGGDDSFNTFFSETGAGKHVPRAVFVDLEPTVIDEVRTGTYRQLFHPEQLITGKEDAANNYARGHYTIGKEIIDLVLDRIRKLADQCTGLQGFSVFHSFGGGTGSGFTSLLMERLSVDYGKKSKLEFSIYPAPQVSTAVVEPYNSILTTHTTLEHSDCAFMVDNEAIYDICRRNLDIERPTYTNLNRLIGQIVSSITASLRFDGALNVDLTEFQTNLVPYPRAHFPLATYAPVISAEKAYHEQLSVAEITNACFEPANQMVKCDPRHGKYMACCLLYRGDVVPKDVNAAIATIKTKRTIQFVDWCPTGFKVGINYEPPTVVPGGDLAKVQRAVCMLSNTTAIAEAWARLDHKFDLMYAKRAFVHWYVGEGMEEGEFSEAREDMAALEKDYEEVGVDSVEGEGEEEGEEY

SMILES | selectivity ratio [1] | ED50 (A549) | ED50 (P388 [3]) | ED50 (KB [4]) | ED50 (RPMI [5]) | ED50 (HCT-8 [6]) | ED50 (TE-671 [8]) | other results
COc1ccc(-c2oc3c(OC)c(OC)c(OC)c(O)c3c(=O)c2OC)cc1O | – | – | – | – | – | – | – | IC50 (Tubulin alpha chain): 830 nM
O=c1cc(-c2ccccc2)oc2cc(O)cc(O)c12 [CHRYSIN] | 9 | – | – | – | – | – | – | EC50 (H9 [2]): 5000 nM
O=c1cc(-c2ccccc2)sc2cc(O)ccc12 | 5.7 | inactive | inactive | inactive | inactive | inactive | inactive | EC50 (H9 [7]): 7 µg/mL (≈ 27.5 µM); IC50 (H9 [9]): 40 µg/mL (≈ 157 µM)
O=c1cc(-c2ccccc2)sc2cccc(O)c12 | – | inactive | inactive | inactive | inactive | inactive | inactive | –
O=c1cc(-c2ccccc2)sc2ccc(O)cc12 | 4.2 | inactive | inactive | inactive | – | inactive | – | EC50 (H9 [10]): 9.5 µg/mL (≈ 37.4 µM); EC50 (RPMI [11]): 0.55 µg/mL (≈ 2.16 µM); IC50 (H9 [12]): 40 µg/mL (≈ 157 µM); EC50 (TE-671 [13]): 2.87 µg/mL (≈ 11.3 µM)
COc1ccc2c(=O)cc(-c3ccccc3)sc2c1 | – | inactive | inactive | – | inactive | – | inactive | EC50 (HCT-8 [14]): 9.16 µg/mL (≈ 34.1 µM); EC50 (KB [15]): 5.5 µg/mL (≈ 20.5 µM)
O=c1cc(-c2ccccc2)sc2ccccc12 | – | inactive | inactive | inactive | inactive | inactive | inactive | –
COc1cccc2sc(-c3ccccc3)cc(=O)c12 | 1 | inactive | inactive | – | – | inactive | inactive | EC50 (RPMI [16]): 5.5 µg/mL (≈ 20.5 µM); EC50 (H9 [10]): 7 µg/mL (≈ 26.1 µM); ED50 (KB [17]): inactive; IC50 (H9 [12]): 7 µg/mL (≈ 26.1 µM)
CC(=O)Oc1cc2sc(-c3ccccc3)cc(=O)c2cc1OC(C)=O | 4.6 | inactive | – | – | – | inactive | – | inhibition [18]: 0%; Activity (KB [19]): 1; EC50 (P388 [20]): 4.83 µg/mL (≈ 13.6 µM); EC50 (H9 [7]): 0.65 µg/mL (≈ 1.83 µM); inhibition [21]: 100%; EC50 (KB [15]): 5.5 µg/mL (≈ 15.5 µM); EC50 (RPMI [11]): 5.5 µg/mL (≈ 15.5 µM); EC50 (TE-671 [13]): 4.58 µg/mL (≈ 12.9 µM); IC50 (H9 [9]): 3 µg/mL (≈ 8.47 µM)
O=c1cc(-c2ccccc2)sc2cc(O)c(O)cc12 | 2.3 | inactive | – | – | – | – | – | Activity (KB [19]): 1; EC50 (P388 [20]): 4.51 µg/mL (≈ 16.7 µM); EC50 (HCT-8 [14]): 1.45 µg/mL (≈ 5.36 µM); inhibition [22]: 0%; EC50 (H9 [7]): 0.8 µg/mL (≈ 2.96 µM); EC50 (KB [15]): 5.5 µg/mL (≈ 20.3 µM); inhibition [23]: 100%; EC50 (RPMI [11]): 3.92 µg/mL (≈ 14.5 µM); EC50 (TE-671 [13]): 5.5 µg/mL (≈ 20.3 µM); IC50 (H9 [9]): 1.8 µg/mL (≈ 6.66 µM)
COc1cccc(-c2cc(O)c3cc(N4CCCC4)ccc3n2)c1 | – | – | – | – | – | – | – | inhibition [22]: 0%
